We go through 25 compounds from ChEMBL document CHEMBL1135543, “Alpha(1)-adrenoceptor antagonists. 4. Pharmacophore-based design, synthesis, and biological evaluation of new imidazo-, benzimidazo-, and indoloarylpiperazine derivatives” (J Med Chem, 2002).

The target of test [1] is T1, Adrenergic receptor alpha-1 (Rattus norvegicus, UniProt P15823+P23944+P43140).
T1 sequence (P15823 whole entry): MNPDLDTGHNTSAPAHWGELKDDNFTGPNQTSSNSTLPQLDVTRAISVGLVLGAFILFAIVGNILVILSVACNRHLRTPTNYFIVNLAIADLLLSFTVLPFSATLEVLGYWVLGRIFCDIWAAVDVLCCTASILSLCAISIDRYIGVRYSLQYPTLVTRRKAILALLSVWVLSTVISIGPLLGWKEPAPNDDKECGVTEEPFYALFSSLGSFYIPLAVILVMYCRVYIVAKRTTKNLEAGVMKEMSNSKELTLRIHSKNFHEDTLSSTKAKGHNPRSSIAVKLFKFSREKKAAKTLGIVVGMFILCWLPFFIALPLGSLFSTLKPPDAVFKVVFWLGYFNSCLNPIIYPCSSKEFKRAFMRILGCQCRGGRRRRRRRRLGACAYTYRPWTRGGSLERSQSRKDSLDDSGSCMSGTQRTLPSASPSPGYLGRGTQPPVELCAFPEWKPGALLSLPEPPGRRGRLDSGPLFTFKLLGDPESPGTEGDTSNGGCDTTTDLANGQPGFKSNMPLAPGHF
T1 sequence (P23944 whole entry): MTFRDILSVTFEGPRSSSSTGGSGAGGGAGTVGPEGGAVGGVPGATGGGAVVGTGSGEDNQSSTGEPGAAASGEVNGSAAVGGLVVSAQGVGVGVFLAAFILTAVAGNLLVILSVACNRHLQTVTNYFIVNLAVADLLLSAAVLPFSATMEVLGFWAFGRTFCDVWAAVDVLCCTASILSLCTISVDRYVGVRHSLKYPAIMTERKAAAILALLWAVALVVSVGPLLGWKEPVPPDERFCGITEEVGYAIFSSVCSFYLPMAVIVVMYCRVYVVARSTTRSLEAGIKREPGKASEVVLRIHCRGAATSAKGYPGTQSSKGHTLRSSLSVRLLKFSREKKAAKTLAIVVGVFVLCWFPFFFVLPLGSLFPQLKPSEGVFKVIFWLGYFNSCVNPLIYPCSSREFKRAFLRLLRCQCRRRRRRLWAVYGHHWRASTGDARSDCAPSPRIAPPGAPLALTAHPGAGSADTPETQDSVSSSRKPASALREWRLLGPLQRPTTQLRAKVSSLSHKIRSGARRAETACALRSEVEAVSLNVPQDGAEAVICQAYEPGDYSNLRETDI
T1 sequence (P43140 whole entry): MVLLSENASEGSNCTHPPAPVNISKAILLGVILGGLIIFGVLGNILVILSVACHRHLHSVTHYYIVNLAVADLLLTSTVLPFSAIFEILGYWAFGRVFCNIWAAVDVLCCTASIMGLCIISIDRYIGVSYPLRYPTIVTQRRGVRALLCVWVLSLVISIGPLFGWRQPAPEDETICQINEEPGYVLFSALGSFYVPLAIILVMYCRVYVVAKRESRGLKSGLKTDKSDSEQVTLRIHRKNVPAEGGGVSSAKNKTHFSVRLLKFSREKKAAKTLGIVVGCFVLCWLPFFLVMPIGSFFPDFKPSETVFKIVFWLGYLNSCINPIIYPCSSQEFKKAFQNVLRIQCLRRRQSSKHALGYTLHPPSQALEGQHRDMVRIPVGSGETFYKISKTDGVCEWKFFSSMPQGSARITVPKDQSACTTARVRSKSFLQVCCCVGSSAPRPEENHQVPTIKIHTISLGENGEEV
Kind of test: Binding affinity against Alpha-1 adrenergic receptor by displacing [3H]-prazosin radioligand in rat cortex membrane. The class given is cell membranes, Brain. Put shortly:
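Rat cerebral cortex membranes washed in 50 mM Tris-HCl pH 7.7 with 5 mM EDTA, stored at –80 °C, then assayed in 50 mM Tris-HCl pH 7.7 (0.2–0.3 mg protein). Incubation 60 min at 25 °C with 0.1 nM [3H]prazosin; nonspecific binding defined with 1 μM prazosin. Seven displacer concentrations in triplicate, GF/C filtration. IC50 by log-probit, Ki by Cheng–Prusoff (Kd 0.24 nM).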

Test [2] has as its target T2, Adrenergic receptor alpha-2 (Rattus norvegicus, UniProt P22086+P19328+P22909).
T2 sequence (P22086 whole entry): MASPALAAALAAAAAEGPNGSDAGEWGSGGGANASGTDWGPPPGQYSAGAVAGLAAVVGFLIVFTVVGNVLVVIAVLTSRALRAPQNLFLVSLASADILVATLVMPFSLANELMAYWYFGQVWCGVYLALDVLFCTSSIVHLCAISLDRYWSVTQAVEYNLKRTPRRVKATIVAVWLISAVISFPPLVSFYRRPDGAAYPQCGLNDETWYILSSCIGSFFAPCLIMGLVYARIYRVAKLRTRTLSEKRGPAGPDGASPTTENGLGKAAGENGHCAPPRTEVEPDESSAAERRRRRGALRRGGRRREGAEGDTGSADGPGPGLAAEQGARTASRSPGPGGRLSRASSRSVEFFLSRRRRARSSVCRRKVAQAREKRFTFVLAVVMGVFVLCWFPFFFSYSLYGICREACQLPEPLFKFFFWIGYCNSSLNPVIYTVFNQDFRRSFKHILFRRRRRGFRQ
T2 sequence (P19328 whole entry): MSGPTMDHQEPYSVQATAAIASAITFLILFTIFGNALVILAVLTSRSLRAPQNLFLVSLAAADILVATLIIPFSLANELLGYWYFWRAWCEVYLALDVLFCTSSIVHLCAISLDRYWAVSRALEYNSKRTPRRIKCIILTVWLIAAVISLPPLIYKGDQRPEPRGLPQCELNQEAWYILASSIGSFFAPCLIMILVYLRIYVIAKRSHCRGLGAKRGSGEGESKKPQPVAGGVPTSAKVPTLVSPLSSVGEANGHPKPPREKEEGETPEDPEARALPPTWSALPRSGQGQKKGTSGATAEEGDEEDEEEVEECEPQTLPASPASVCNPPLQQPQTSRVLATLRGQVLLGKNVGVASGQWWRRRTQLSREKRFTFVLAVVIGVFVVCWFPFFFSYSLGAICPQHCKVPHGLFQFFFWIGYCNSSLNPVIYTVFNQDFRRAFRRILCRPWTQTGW
T2 sequence (P22909 whole entry): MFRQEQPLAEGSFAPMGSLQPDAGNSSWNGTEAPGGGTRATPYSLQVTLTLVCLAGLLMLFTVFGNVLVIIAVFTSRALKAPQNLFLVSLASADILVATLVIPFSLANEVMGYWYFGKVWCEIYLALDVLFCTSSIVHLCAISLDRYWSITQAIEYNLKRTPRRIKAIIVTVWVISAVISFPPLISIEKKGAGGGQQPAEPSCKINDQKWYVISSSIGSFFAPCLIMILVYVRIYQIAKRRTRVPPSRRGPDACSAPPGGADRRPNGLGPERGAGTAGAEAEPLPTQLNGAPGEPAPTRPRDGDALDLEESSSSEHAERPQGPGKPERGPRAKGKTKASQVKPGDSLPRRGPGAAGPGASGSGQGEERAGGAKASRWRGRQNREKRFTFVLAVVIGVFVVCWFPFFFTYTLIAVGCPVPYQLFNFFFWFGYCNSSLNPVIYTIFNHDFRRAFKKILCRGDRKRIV
Kind of test: Binding affinity against Alpha-2 adrenergic receptor by displacing [3H]rauwolscine radioligand in rat cortex membrane. The class given is cell membranes, Brain.

Test [3] addresses T3, 5-hydroxytryptamine receptor 1A (Rattus norvegicus, UniProt P19327).
T3 sequence (P19327 whole entry): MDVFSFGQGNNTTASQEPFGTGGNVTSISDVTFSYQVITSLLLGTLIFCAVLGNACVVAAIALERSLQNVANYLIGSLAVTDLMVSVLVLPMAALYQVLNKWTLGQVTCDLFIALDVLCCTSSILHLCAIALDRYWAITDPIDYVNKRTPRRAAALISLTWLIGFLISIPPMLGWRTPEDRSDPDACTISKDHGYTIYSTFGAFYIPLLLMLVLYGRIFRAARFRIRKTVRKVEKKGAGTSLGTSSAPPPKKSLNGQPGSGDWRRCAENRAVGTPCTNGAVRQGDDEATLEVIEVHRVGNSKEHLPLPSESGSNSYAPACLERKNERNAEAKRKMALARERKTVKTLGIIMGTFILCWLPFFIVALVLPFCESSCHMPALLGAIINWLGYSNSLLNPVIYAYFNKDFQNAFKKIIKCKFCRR
Kind of test: Binding affinity against 5-hydroxytryptamine 1A receptor by displacing [3H]8-OH-DPAT radioligand in rat cortex membrane. The class given is cell membranes. Put shortly:
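Rat cortex membranes, pre-incubated 10 min at 37 °C to remove endogenous 5-HT, stored at –80 °C, then resuspended in 50 mM Tris-HCl pH 7.4 (0.2–0.3 mg protein). GF/C filtration, scintillation counting.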

Test [4] has as its target T1, Adrenergic receptor alpha-1. The test is described as follows: Binding affinity against Alpha-1 adrenergic receptor by displacing [3H]prazosin radioligand in rat cortex membrane. The class given is cell membranes, Brain.

pKi: −log10 of the molar value.

By Ki is commonly meant a measure of affinity in units of concentration, obtained from inhibition or displacement. Lower therefore signals a stronger hold on the target. In general, pKi refers to the Ki on a negative log10 scale, so that one unit is a factor of ten. Read a low pKi as a high Ki. Regarding `COc1ccccc1N1CCN(CCn2nc(-n3cnc4ccccc43)ccc2=O)CC1`, the Ki in test [1] is listed as 33 nM; in test [2], 350 nM. Further, in test [3], the pKi was 6.27.
On to `COc1ccccc1N1CCN(CCCCCCn2nc(-n3ccnc3)ccc2=O)CC1`, for which the Ki in test [1] is given as 52.5 nM; in test [2], 131 nM.
In test [3], `COc1ccccc1N1CCN(CCCn2nc(-n3cnc4ccccc43)ccc2=O)CC1` had a pKi of 6.42.
Consider `O=c1ccc(-n2ccnc2)nn1CCCCCCN1CCN(c2ccccc2Cl)CC1`, for which the figures for the Ki in test [1] and in test [2] were 29.7 nM and 138 nM, respectively.
Turning to `COc1ccccc1N1CCN(CCn2nc(-n3ccc4ccccc43)ccc2=O)CC1`, the Ki stood at 22.7 nM in test [1] and 1098 nM in test [2]. The compound further had a pKi in test [3] of 6.51.
Taken in the same sequence, the figures for `COc1ccccc1N1CCN(CCCCCCn2nc(-n3cnc4ccccc43)ccc2=O)CC1` were 6.4 nM, 113 nM and 6.97.
As for `COc1ccccc1N1CCN(CCCn2nc(-n3ccc4ccccc43)ccc2=O)CC1`, the figures for the Ki in test [1] and in test [2] were 3.2 nM and 170 nM, respectively. Also, the pKi in test [3] was 6.99.
Taken in the same sequence, the figures for `O=c1ccc(-n2cnc3ccccc32)nn1CCCCCCN1CCN(c2ccccc2Cl)CC1` were 15.1 nM, 31.5 nM and 6.21.
For `COc1ccccc1N1CCN(CCCCCn2nc(-n3ccc4ccccc43)ccc2=O)CC1`, in that order: 6.8 nM, 95.6 nM and 6.85.
In the case of `COc1ccccc1N1CCN(CCCCCCn2nc(-n3ccc4ccccc43)ccc2=O)CC1`, the Ki is 2.8 nM in test [1] and 104 nM in test [2]. Further, the pKi in test [3] was 6.29.
For `COc1ccccc1N1CCN(CCCCCn2nc(-n3cnc4ccccc43)ccc2=O)CC1`, in that order: 3.1 nM, 30.5 nM and 6.90.
Taken in the same sequence, the figures for `COc1ccccc1N1CCN(CCCCCn2nc(-n3ccnc3)ccc2=O)CC1` were 37.5 nM, 427 nM and 6.65.
`O=c1ccc(-n2ccnc2)nn1CCCCN1CCN(c2ccccc2Cl)CC1`: the Ki in test [1] came out at 24.6 nM; in test [2], 65.2 nM.
Take `O=c1ccc(-n2ccnc2)nn1CCN1CCN(c2ccccc2Cl)CC1`: the inhibitory constant (Ki) was 472 nM in test [1] and 2072 nM in test [2].
Take `COc1ccccc1N1CCN(CCCn2nc(-n3ccnc3)ccc2=O)CC1`: the pKi in test [3] is 6.33.
Same read-out and setting: the same measure for `O=c1ccc(-n2cnc3ccccc32)nn1CCCN1CCN(c2ccccc2Cl)CC1`: 6.34.
`COc1ccccc1N1CCN(CCCCCCCn2nc(-n3ccnc3)ccc2=O)CC1`: the Ki came to 76.5 nM in test [2] and 6 nM in test [4]. The compound further showed a pKi in test [3] of 7.01.
`O=c1ccc(-n2cnc3ccccc32)nn1CCCCCCCN1CCN(c2ccccc2Cl)CC1`: the Ki is recorded as 1 nM in test [1] and 10.3 nM in test [2]. Further, the pKi in test [3] is 6.74.
Regarding `COc1ccccc1N1CCN(CCn2nc(-n3ccnc3)ccc2=O)CC1`, the results for the Ki in test [1] and in test [2] were 237 nM and 1492 nM, respectively.
In test [3], `O=c1ccc(-n2ccnc2)nn1CCCN1CCN(c2ccccc2Cl)CC1` had a negative logarithm of the Ki (pKi) of 6.21.
Regarding `O=c1ccc(-n2cnc3ccccc32)nn1CCN1CCN(c2ccccc2Cl)CC1`, the results for the Ki in test [1] and in test [2] were 70.4 nM and 265 nM, respectively. The pKi in test [3] is 6.00.
Consider `COc1ccccc1N1CCN(CCCCCCCn2nc(-n3cnc4ccccc43)ccc2=O)CC1`, for which the values for the Ki in test [1] and in test [2] were 1.7 nM and 89.8 nM, respectively.
Consider `O=c1ccc(-n2ccnc2)nn1CCCCCN1CCN(c2ccccc2Cl)CC1`, for which the Ki is listed as 23.3 nM in test [1] and 134 nM in test [2]. This compound also had a pKi in test [3] of 6.49.
For `O=c1ccc(-n2cnc3ccccc32)nn1CCCCN1CCN(c2ccccc2Cl)CC1`, in that order: 1.3 nM, 5.8 nM and 6.74.
As to `O=c1ccc(-n2cnc3ccccc32)nn1CCCCCN1CCN(c2ccccc2Cl)CC1`, the Ki in test [1] was 4.5 nM; in test [2] it was 127 nM. Moreover, the pKi in test [3] was 6.45.
